Experimental data from the EternaBench riboswitch data.

Tested on: MS2 coat protein
Experiment: apparent Kd, MS2 coat protein; higher = weaker binding; RNA-MaP array; tryptophan 2.4 mM where present
Summary of the method: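 Designs on Illumina sequencing-chip clusters, transcribed by stalled E. coli RNA polymerase, were exposed to SNAP-549-labelled MS2 coat protein in doubling steps from 0.7 or 1.5 nM up to 3 µM, without and then with constant ligand. The buffer held 100 mM Tris-HCl pH 7.5, 80 mM KCl, 4 mM MgCl2, BSA, DTT, yeast tRNA and Tween-20. Apparent Kd values are medians of filtered per-cluster binding-curve fits to green signal normalised to red-channel RNA signal and control-cluster median Fmax.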

[1] = designed as: OFF switch for tryptophan, no ligand
[2] = ligand present: tryptophan, designed as: OFF switch for tryptophan
[3] = designed as: ON switch for tryptophan, no ligand
[4] = ligand present: tryptophan, designed as: ON switch for tryptophan

Sequence | apparent Kd [1] [µM] | apparent Kd [2] [µM] | apparent Kd [3] [µM] | apparent Kd [4] [µM]
GGAGCUACGUCGGCCGCCACUAGCGGAUAUUACGUGUACAUGAGGAUCACCCAUGUAAUACGGUUUAGGACCGGGACGUAGCUCC | 0.0173 | 0.0165 |  | 
AAUAAUAGGUGAUCCUGACGAGUGGCAUAACGAGGACCGGUACGGCCGCCACUCGAACAUGAGGAUCACCCAUGUAGCCACUCGA |  |  | 0.312 | 0.393
CCUAUGCAGUCGGCCGCCACUGAGUCCUCAAUAAUAAAUUAAUAAACAUGAGGAUCACCCAUGUACAGGACCGGGACUGUAUAGG | 0.314 | 0.373 |  | 
AUAAAUAAGGCGGCCGCCACUAAUAUAUUAAUAUUUUAUAUCCGACAUGAGGAUCACCCAUGUGGUAGGACCGGGCCAAUAAUUA |  |  | 0.0262 | 0.0258
AGUCACUCGAGGUGAUCUGACGAGUGGCAACGAGGACCGGUACGGCCGCCACUCGAAUAAACAUGAGGAUCACCCAUGUACAAAU |  |  | 0.213 | 0.196
CGAAUAUAGACGGCCGCCACUCUACAAACAUGAGGAUCACCCAUGUUCACAUAGUGGAAACACAUGAGGACCGGGUCAUAGGCAU |  |  | 0.0185 | 0.014
GCAUCCUAGUCGGCCGCCACUGCAUGUAGGCAGUGCUGCUACAAACAUGAGGAUCACCCAUGUAGCAGGACCGGGACUAGGAUGC |  |  | 0.015 | 0.0131
AACAUGAGGAUCACCCAUGUUCUCGUGUACCGAGGACCGGUACGGCCGCCACUCGGUUCUCGCGAGGAUGGUCAAAGACUAUCCA |  |  | 0.0191 | 0.016
UCGUUAUGGUCGGCCGCCACUCGCGGAGAGCAUAGCUCAAACAUGAGGAUCACCCAUGUAUCAUGGAGGACCGGGACCAUAACGU |  |  | 0.0319 | 0.014
CUAUGUAUAUAUGCGAAAGCUACGUGUUGACGAGGACCGGUACGGCCGCCACUCGACAUGAGGAUCACCCAUGUAAUAUAUAUAG |  |  | 0.2 | 0.0627
CUAUAUUUAUCGGCCGCCACUUACUCAUGAGGUAACAACAUGAGGAUCACCCAUGUUUGAGGAUCAAGGACCGGGAUAAAUAUAG |  |  | 0.0278 | 0.0163
CACGCACGAUCGGCCGCCACUCAUGUAGCUUACAUGAGGAUCACCCAUGUAUUUUCUUUCUUUUAGAGGACCGGGAUCGUGCGUG |  |  | 0.0249 | 0.0165
AGAUUCGACACGGCCGCCACUCGUGGUGGAUUACCUAGUGUCGAACAUGAGGAUCACCCAUGUACGAGGACCGGGUGUUGAGUCU | 0.075 | 0.2 |  | 
CUAUAUAUAGCGGCCGCCACUUACUCAUGAGGUAACAACAUGAGGAUCACCCAUGUUUGAGGAUCAAGGACCGGGCUAUAUAUAG |  |  | 0.0282 | 0.0167
ACAUGUUGGUGGUAUCUACGAAGGCGGAAACGAGGACCGGUACGGCCGCCACUCGGCGACAUGAGGAUCACCCAUGUGGUUAAAA | 0.0526 | 0.0275 |  | 
GUGUUAUGGUCGGCCGCCACUCUGACAUGAGGAUCACCCAUGUUGUACAUGAGGAUCACCCAUGUGAGGACCGGGACACGUGCGA | 0.401 | 0.442 |  | 
AGCCGGAUUACGGCCGCCACUGUAGACGUGACGAAAGUCGCGUCAACAUGAGGAUCACCCAUGUACAGGACCGGGUGGUCAGGCG |  |  | 0.173 | 0.0412
GAUAUGGAAACAUGUCAGAUCCUUACCGGUCGAGGACCGGUACGGCCGCCACUCGGAAAUAUUGUACAUGAGGAUCACCCAUGUA | 0.0137 | 0.0145 |  | 
CAUAUAUAAGCGGCCGCCACUUACUCAUGAGGUAACAACAUGAGGAUCACCCAUGUUUGAGGAUCAAGGACCGGGCUUAUAUAUG |  |  | 0.0283 | 0.0183
GUUUUGGGAUCGGCCGCCACUACAUGAGGAUCACCCAUGUGGACAAAUAGGGUUUUUAAGCUCGGUAGGACCGGGAUUCGAACAU | 0.0181 | 0.0675 |  | 
